The full list was thinned out, with hits kept by preference.
IDH1 R132H inh: inhibitors of human IDH1 R132H; O75874; IDH1 R132H reductase, diaphorase/resazurin fluorescence, 60 min; inhibition, % at 10 µM; 0.18% of 70,000 active; AID 624101; in the data active means inhibition above about 34%; inconclusive means no clear call, values can overlap the other calls; inactive means below about 11%;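 further: 0% = DMSO and 100% = no enzyme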
T cruzi growth-1: T. cruzi proliferation inhibition | T. cruzi beta-gal in NIH3T3, GalScreen luminescence, 90 h | 5.9% of 77,000 active | inhibition, % at 8.34 µM;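 active means mean inhibition above about 93%, with at least 55% of replicates each passing it, limit read from the data, passing the limit was not always enough; inconclusive means only one of those two conditions holds; inactive means neither condition holds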
GASC1 inh: blocks human GASC-1 (KDM4C) demethylase activity. 0.15% of 96,000 active. GST-KDM4C 2-372, H3K9me3 peptide, LANCE TR-FRET. inhibition, % at 12.5 µM. Q9H3R0;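 active means mean replicate inhibition above about 25%, with at least 55% of replicates also reaching it, limit read from the data, passing the limit was not always enough; inconclusive means only one of those two conditions met; inactive means neither condition met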
Target sequence (Q9H3R0 2-372 limits assumed): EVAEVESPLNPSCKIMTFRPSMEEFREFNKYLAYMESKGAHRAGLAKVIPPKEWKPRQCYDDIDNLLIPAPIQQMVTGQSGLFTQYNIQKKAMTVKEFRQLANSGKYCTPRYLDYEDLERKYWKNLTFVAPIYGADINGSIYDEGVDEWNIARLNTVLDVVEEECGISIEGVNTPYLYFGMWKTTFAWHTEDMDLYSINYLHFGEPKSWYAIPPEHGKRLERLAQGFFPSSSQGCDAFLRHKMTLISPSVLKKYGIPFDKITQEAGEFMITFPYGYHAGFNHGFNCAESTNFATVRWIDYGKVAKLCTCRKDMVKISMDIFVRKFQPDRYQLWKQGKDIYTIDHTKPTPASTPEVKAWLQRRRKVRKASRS
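Test system: N-terminal GST-fused human GASC-1 (KDM4C) fragment, residues 2-372; quantity: GASC-1 enzyme at 10 nM final in reaction; dosing: single dose; schedule: 30 min demethylation and 1 h detection at room temperature; signal: LANCE TR-FRET, excitation 340 nm, emissions 618 and 671 nm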
T cruzi growth-2: Trypanosoma cruzi proliferation inhibition; shares compounds with T cruzi growth-1; T. cruzi beta-gal in NIH3T3, GalScreen luminescence, 90 h; inhibition, % at 8.35 µM; 72% of 5,600 active;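 active means mean replicate inhibition above about 95% and at least 55% of replicates individually reaching it, limit read from the data; inconclusive means only one of the two criteria is met; inactive means neither criterion is met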
T cruzi growth-3: inhibitors of T. cruzi proliferation; 21% of 5,600 active; inhibition, % at 2.09 µM; T. cruzi beta-gal in NIH3T3, GalScreen luminescence, 90 h; shares compounds with T cruzi growth-1;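 active means mean inhibition above about 95%, with at least 55% of replicates also reaching it, limit read from the data; inconclusive means meets just one of the two conditions; inactive means meets neither condition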;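 further: plate controls were neutral control median for no effect and positive control median for full effect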
3T3 cytotox: cytotoxicity in mouse NIH/3T3 fibroblasts; 14% of 5,600 active; NIH/3T3 viability, CellTiter-Glo ATP luminescence, 90 h; shares compounds with T cruzi growth-1; AID 651742; cytotoxicity (signal decrease), % at 8.35 µM;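 active means mean signal decrease across replicates above about 35% based on untreated-well scatter, with enough replicates individually passing, limit read from the data; inconclusive means no rule stated though some were filed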;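 further: 0% = median of neutral control wells and 100% = median of positive control wells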
3T3 cytotox 2: kills mouse NIH/3T3 fibroblasts; shares compounds with T cruzi growth-1; NIH/3T3 viability, CellTiter-Glo ATP luminescence, 90 h; inhibition, % at 24.9 µM; 56% of 5,600 active; AID 651744;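 active means mean loss of cell viability signal at or above a set limit, and enough replicates individually reaching it; inconclusive means meets only the mean limit or only the replicate share; inactive means meets neither condition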;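 further: 0% = median of neutral control wells and 100% = median of positive control wells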
An asterisk follows results filed as active; ? = inconclusive; . = not tested or not shown.

SMILES	IDH1 R132H inh	T cruzi growth-1	GASC1 inh	T cruzi growth-2	T cruzi growth-3	3T3 cytotox	3T3 cytotox 2
C[C@@H]1CN([C@@H](C)CO)C(=O)c2cccc(NC(=O)Nc3ccc(F)cc3)c2O[C@@H]1CN(C)Cc1ccc(Oc2ccccc2)cc1	.	110.6	-2.4	.	.	.	.
O=C(C[C@H]1CC[C@@H](NS(=O)(=O)c2ccccc2)[C@@H](CO)O1)NCc1ccncn1	0.4	123.2*	0.2	101.4*	16.8	1.8	3.5
COc1ccc(OC)c(NC(=O)CCn2cnc3ccccc3c2=O)c1	0.3	.	.	.	.	.	.
CC(C)c1ccc(NC(=O)CSc2nnc(N)s2)cc1	-0.1	.	.	.	.	.	.
C[C@H]1CN([C@@H](C)CO)C(=O)Cc2cc(NS(=O)(=O)c3ccc(Cl)cc3)ccc2O[C@@H]1CN(C)Cc1ccc2c(c1)OCO2	2.1	106.9*	-1.3	97.8*	16.6	-1.5	5.9
O=C(C[C@@H]1C[C@@H]2c3cc(NC(=O)c4ccc5c(c4)OCO5)ccc3O[C@@H]2[C@H](CO)O1)NCc1ccc(Oc2ccccc2)cc1	0.2	-10.6	0.0	.	.	.	.
C[C@@H]1CN([C@H](C)CO)C(=O)Cc2cc(NC(=O)c3ccncc3)ccc2O[C@@H]1CN(C)Cc1ccc(Oc2ccccc2)cc1	-1.0	76.1	-1.2	.	.	.	.
C/C=C/c1ccc2c(c1)O[C@H](CN(C)S(C)(=O)=O)[C@@H](C)CN([C@H](C)CO)S2(=O)=O	0.9	-10.6	0.5	.	.	.	.
C[C@H]1CCCCO[C@@H](CN(C)CC2CCCCC2)[C@@H](C)CN([C@@H](C)CO)C(=O)c2cc(NC(=O)Nc3ccc(F)cc3)ccc2O1	0.0	124.7*	0.7	101.4*	119.5*	60.0*	103.4*
C[C@@H]1CCCCO[C@H](CN(C)C(=O)C2CCCCC2)[C@H](C)CN([C@@H](C)CO)C(=O)c2cc(N(C)C)ccc2O1	-3.3	110.4*	5.8	67.6	21.1	-0.9	3.1
COc1ccc(-c2c(C(F)(F)F)oc3cc(OCC(=O)Nc4ccc(C)cc4)ccc3c2=O)cc1OC	0.0	.	.	.	.	.	.
Cc1ccccc1-c1ccc([C@@H]2[C@@H](CO)N3CCCCN(C(=O)Nc4ccc(F)cc4)C[C@H]23)cc1	.	82.8	-0.6	.	.	.	.
C[C@@H]1CN([C@H](C)CO)S(=O)(=O)c2ccc(C#CC3CC3)cc2O[C@H]1CN(C)CC1CCOCC1	-1.1	?	2.3	101.3*	27.1	50.0*	91.1*
O=C(N1CCOCC1)[C@@]1(Cc2ccccc2)COC(c2ccc(OCCCO)cc2)=N1	-0.8	.	.	.	.	.	.
Cc1ccc(N(CC(=O)Nc2cc(Cl)ccc2Cl)S(C)(=O)=O)cc1C	0.0	.	.	.	.	.	.
COc1cccc(-c2ccc3c(c2)O[C@H](CN(C)C(=O)C2CC2)[C@H](C)CN([C@@H](C)CO)S3(=O)=O)c1	.	101.5*	-1.7	82.4	42.7	18.0	68.5*
O=C(C[C@H]1CC[C@@H](NS(=O)(=O)c2ccc(F)cc2)[C@H](CO)O1)NC1CCC1	-0.1	118.6*	6.3	46.6	27.7	7.6	14.9
C[C@H](CO)N1C[C@H](C)[C@@H](CN(C)Cc2ccc3c(c2)OCO3)Oc2ccc(NC(=O)CCCCCC(=O)Nc3ccccc3N)cc2CC1=O	1.0	100.7*	0.1	108.8*	79.1	-6.0	-0.4
C[C@H]1CCCCO[C@@H](CN(C)Cc2ccc3c(c2)OCO3)[C@@H](C)CN([C@@H](C)CO)C(=O)c2cc(NC(=O)Nc3ccc(C(F)(F)F)cc3)ccc2O1	1.1	121.1*	-1.5	91.2	115.7*	46.9*	104.6*
COc1ccc(NC(=O)N(C)C[C@@H]2OCCCC[C@@H](C)Oc3ccc(NC(=O)Nc4ccc(C(F)(F)F)cc4)cc3C(=O)N([C@@H](C)CO)C[C@@H]2C)cc1	1.1	.	0.9	.	.	.	.
C[C@@H]1CN([C@@H](C)CO)C(=O)c2cc(NC(=O)NC3CCCCC3)ccc2O[C@@H]1CN(C)Cc1ccc(-c2ccccc2)cc1	1.6	95.7*	-2.7	100.3*	100.6*	53.9*	64.7*
C[C@@H]1CCCCO[C@@H](CN(C)Cc2ccc3c(c2)OCO3)[C@H](C)CN([C@@H](C)CO)C(=O)c2cc(NC(=O)c3ccncc3)ccc2O1	2.0	41.3	-1.4	.	.	.	.
N#Cc1ccc(-c2ccc3c(c2)[C@H]2[C@H](CCN2C(=O)C2CC2)[C@H](CO)N3)cc1	.	93.2	-2.3	.	.	.	.
CN1C(=O)C2C=CC=CC2N=C1SCc1ccccc1F (stereo unspecified)	-1.5	.	.	.	.	.	.
COc1cc(OC)cc(OCC(O)Cn2cnc3ccccc32)c1 (stereo unspecified)	1.2	.	.	.	.	.	.
SMILES	IDH1 R132H inh	T cruzi growth-1	GASC1 inh	T cruzi growth-2	T cruzi growth-3	3T3 cytotox	3T3 cytotox 2
CC1=C(C(=O)OC(C)C(C)(C)C)C(c2cccc(Br)c2)NC(=O)N1 (stereo unspecified)	-0.8	.	.	.	.	.	.
CCc1cc(OCCSc2nc(C)cc(=O)[nH]2)ccc1Cl	0.2	.	.	.	.	.	.
Cc1cc(Cl)cc(Cl)c1OCC(=O)Nc1cccc(NC(=O)c2ccccc2Cl)c1	0.1	.	.	.	.	.	.
C[C@@H]1CCCCO[C@H](CN(C)C(=O)Nc2ccc(F)cc2)[C@H](C)CN([C@H](C)CO)C(=O)c2cc(NC(=O)Nc3ccc(C(F)(F)F)cc3)ccc2O1	.	92.6	-2.6	.	.	.	.
C[C@@H]1CN([C@H](C)CO)C(=O)c2cc(NC(=O)Nc3ccc(F)cc3)ccc2O[C@@H](C)CCCCO[C@H]1CN(C)C	2.2	39.8	10.7	.	.	.	.
O=c1cc(-c2ccccc2)nc(SCc2nc3ccccc3c(=O)[nH]2)[nH]1	0.0	.	.	.	.	.	.
C[C@@H]1CCCCO[C@H](CN(C)Cc2ccc(C(F)(F)F)cc2)[C@H](C)CN([C@H](C)CO)C(=O)c2cc(NC(=O)Nc3ccc4c(c3)OCO4)ccc2O1	-0.8	90.4	-0.3	.	.	.	.
C[C@H](CO)N1C[C@H](C)[C@H](CN(C)Cc2ccc(C(F)(F)F)cc2)Oc2c(NC(=O)c3ccc(-c4nccs4)cc3)cccc2C1=O	.	?	1.3	108.4*	87.2	12.5	-9.9
C[C@H](CO)N1C[C@H](C)[C@H](CN(C)C(=O)C2CCCCC2)OCCCC[C@H](C)Oc2ccc(NC(=O)Nc3ccc(C(F)(F)F)cc3)cc2C1=O	.	99.9	0.7	.	.	.	.
Cc1noc(C)c1NC(=O)Nc1ccc2c(c1)C(=O)N([C@@H](C)CO)C[C@H](C)[C@@H](CN(C)C(=O)Cc1ccccc1)OCCCC[C@@H](C)O2	.	44.8	-0.8	.	.	.	.
COc1ccc(S(=O)(=O)Nc2ccc3c(c2)C(=O)N([C@@H](C)CO)C[C@H](C)[C@@H](CN(C)Cc2ccc(C(F)(F)F)cc2)OCCCC[C@H](C)O3)cc1	.	89.1	1.4	.	.	.	.
